Laboratory results from PubChem BioAssay AID624338 (The Scripps Research Institute Molecular Screening Center, 2012).
The source made the active and inactive calls.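 The calls were made as follows: active = inhibition of a cysteine-free insulin-degrading enzyme mutant that persists after dilution, so judged irreversible; inactive = inhibition weakens or vanishes on dilution, so reversible.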

Target: Insulin-degrading enzyme (Homo sapiens) (UniProt P14735)
Test: reversibility of cysteine-free IDE inhibition, late-stage follow-up, mechanism study for IDE inhibitor project, biochemical, cysteine-free mutant, FRET1 substrate, round 2 (AID 624338)
Conditions: recombinant CF-IDE, FRET1 substrate fluorescence, reversibility by dilution
Outline: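 material = CF-IDE enzyme | amount = 1 nM enzyme | compound dosing = 10-point semilog dilution series, nominal top dose 100 µM | repeats = triplicate | times = room temperature reaction | control set = DMSO high, no-enzyme low | medium = reaction buffer at pH 7.4 | reagent = FRET1 peptide substrate at 1 µM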

Sequence of Insulin-degrading enzyme (Homo sapiens) (P14735 whole entry, looked up): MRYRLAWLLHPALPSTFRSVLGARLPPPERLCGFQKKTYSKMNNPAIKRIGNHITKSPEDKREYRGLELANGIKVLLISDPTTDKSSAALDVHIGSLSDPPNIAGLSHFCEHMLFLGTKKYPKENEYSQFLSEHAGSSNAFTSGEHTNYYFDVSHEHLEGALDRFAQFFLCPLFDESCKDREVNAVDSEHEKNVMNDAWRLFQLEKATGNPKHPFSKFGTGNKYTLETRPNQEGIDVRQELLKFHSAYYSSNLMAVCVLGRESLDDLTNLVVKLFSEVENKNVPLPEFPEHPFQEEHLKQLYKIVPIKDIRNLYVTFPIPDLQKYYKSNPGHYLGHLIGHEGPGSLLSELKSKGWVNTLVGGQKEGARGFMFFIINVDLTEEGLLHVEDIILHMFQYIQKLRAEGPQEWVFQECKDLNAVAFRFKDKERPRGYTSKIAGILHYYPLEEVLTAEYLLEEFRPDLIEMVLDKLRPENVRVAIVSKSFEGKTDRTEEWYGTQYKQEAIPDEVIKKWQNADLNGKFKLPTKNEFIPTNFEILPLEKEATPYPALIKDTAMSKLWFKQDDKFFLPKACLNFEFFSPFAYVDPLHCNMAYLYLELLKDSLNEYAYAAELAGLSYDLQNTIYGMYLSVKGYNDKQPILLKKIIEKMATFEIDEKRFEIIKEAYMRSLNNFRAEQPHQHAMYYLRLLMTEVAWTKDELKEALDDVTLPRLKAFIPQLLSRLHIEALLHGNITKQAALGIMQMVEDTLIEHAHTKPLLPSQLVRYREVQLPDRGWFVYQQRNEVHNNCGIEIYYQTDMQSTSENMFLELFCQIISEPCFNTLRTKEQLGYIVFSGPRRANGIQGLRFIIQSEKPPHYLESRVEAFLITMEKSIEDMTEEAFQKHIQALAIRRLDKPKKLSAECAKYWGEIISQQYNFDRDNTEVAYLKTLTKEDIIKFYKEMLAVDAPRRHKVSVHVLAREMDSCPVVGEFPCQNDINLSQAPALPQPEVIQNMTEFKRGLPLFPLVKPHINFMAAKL

SMILES	outcome
O=C(c1ccc2nc(C(F)(F)F)[nH]c2c1)N1CCN(C(=O)C2COc3ccccc3O2)CC1 (stereo not given)	inactive
COc1cc(C(=O)N2CCN(C(=O)C3COc4ccccc4O3)CC2)cc(Cl)c1OC (stereo not given)	inactive
O=C(c1ccc(OCC2CCCO2)cc1)N1CCN(C(=O)C2COc3ccccc3O2)CC1 (stereo not given)	inactive
COc1ccc(C(=O)N2CCN(C(=O)C(c3ccccc3)c3ccccc3)CC2)cc1OC	inactive
c1coc(Cn2c(SCc3nc4ccccc4[nH]3)nnc2-c2cccs2)c1	inactive
COc1ccc(C(=O)N2CCN(C(=O)COc3ccc(Cl)cc3)CC2)cc1OC	inactive
c1ccc(-c2nnc(SCc3nc4ccccc4[nH]3)n2Cc2ccco2)nc1	inactive
O=C(c1ccc(Oc2ccc(F)cc2)cc1)N1CCN(C(=O)C2COc3ccccc3O2)CC1 (stereo not given)	inactive
Cc1ccc(COCc2nnc(SCc3nc4ccccc4[nH]3)n2Cc2ccco2)cc1	inactive
Cc1ccc(-c2nnc(SCc3nc4ccccc4[nH]3)n2Cc2ccco2)cc1	inactive
COc1ccc(C(=O)N2CCN(C(=O)C3COc4ccccc4O3)CC2)cc1 (stereo not given)	inactive
CCOc1ccc(C(=O)N2CCN(C(=O)C3COc4ccccc4O3)CC2)cc1 (stereo not given)	inactive
COc1cccc(C(=O)N2CCN(C(=O)C3COc4ccccc4O3)CC2)c1 (stereo not given)	inactive
COc1ccc(C(=O)N2CCN(C(=O)COc3ccc(C)cc3)CC2)cc1OC	inactive
Clc1ccc(COCc2nnc(SCc3nc4ccccc4[nH]3)n2Cc2ccco2)cc1	inactive
O=C(c1ccc(Oc2ccccc2)cc1)N1CCN(C(=O)C2COc3ccccc3O2)CC1 (stereo not given)	inactive
Cc1nc(COc2ccc(C(=O)N3CCN(C(=O)C4COc5ccccc5O4)CC3)cc2)cs1 (stereo not given)	inactive
c1ccc(-c2nnc(SCc3nc4ccccc4[nH]3)n2Cc2ccco2)cc1	inactive
CC(=O)Nc1ccccc1C(=O)N1CCN(C(=O)C2COc3ccccc3O2)CC1 (stereo not given)	inactive
COc1ccc(C(=O)N2CCN(C(=O)C3CC(=O)N(c4ccccc4)C3)CC2)cc1OC (stereo not given)	inactive
c1coc(Cn2c(SCc3nc4ccccc4[nH]3)nnc2-c2cnccn2)c1	inactive
COc1ccc(OCC(=O)N2CCN(C(=O)c3ccc(OC)c(OC)c3)CC2)cc1	inactive
COc1ccc(C(=O)N2CCN(C(=O)COc3ccccc3)CC2)cc1OC	inactive
COc1ccc(C(=O)N2CCN(C(=O)CCc3c[nH]c4ccccc34)CC2)cc1OC	inactive
c1coc(Cn2c(SCc3nc4ccccc4[nH]3)nnc2-c2ccco2)c1	inactive
